Experiments:
[1] = Inhibition of soybean 15-lipoxygenase; set-up: species or system Glycine max
Outline: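 Soybean 15-lipoxygenase with linoleic acid substrate (final 134 µM) in 0.1 M borate buffer pH 9 at 20 ± 1 °C. Absorbance read at 234 nm for 60 s after enzyme addition. Inhibitor plus linoleic acid served as blank. At least six controls and three tubes per inhibitor solution. Enzyme kept on ice, with controls run at intervals. IC50 from linear interpolation around 50% activity.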

[2] = Partition coefficient, log P of the compound; type: physicochemical; conditions: octanol/water

IC50 [1] | logP [2] | SMILES
5.2 µM | 2.79 | C=CCc1ccc(OC(=O)c2cccc(Cl)c2)c(OC)c1
23 µM | 1.86 | C=CCc1ccc(OC(=O)c2cccc(OC)c2)c(OC)c1
2.1 µM | 2.7 | C=CCc1ccc(OC(=O)c2cccc(F)c2)c(OC)c1
7.2 µM | 2.7 | C=CCc1ccc(OC(=O)c2ccc(F)cc2)c(OC)c1
2.2 µM | 3.52 | C=CCc1ccc(OC(=O)C2CCCCC2)c(OC)c1
19 µM | 1.86 | C=CCc1ccc(OC(=O)c2ccc(OC)cc2)c(OC)c1
77.2 µM | 2.87 | C=CCc1ccc(OC(=O)c2ccccc2C)c(OC)c1
1.7 µM | 0.86 | C=CCc1ccc(OC(=O)c2cccnc2)c(OC)c1
11.4 µM | 2.87 | C=CCc1ccc(OC(=O)c2cccc(C)c2)c(OC)c1
134 µM | 2.79 | C=CCc1ccc(OC(=O)c2ccc(Cl)cc2)c(OC)c1
33.3 µM | 0.86 | C=CCc1ccc(OC(=O)c2ccccn2)c(OC)c1
0.017 µM | 4.82 | C=CCc1ccc(OC(=O)C23CC4CC(CC(C4)C2)C3)c(OC)c1
2.3 µM | 0.86 | C=CCc1ccc(OC(=O)c2ccncc2)c(OC)c1
14.6 µM | 2.87 | C=CCc1ccc(OC(=O)c2ccc(C)cc2)c(OC)c1
168 µM | 2.79 | C=CCc1ccc(OC(=O)c2ccccc2Cl)c(OC)c1
6.7 µM | 2.7 | C=CCc1ccc(OC(=O)c2ccccc2F)c(OC)c1
34.6 µM | – | C=CCc1ccc(O)c(OC)c1 [EUGENOL]
4.4 µM | 2.25 | C=CCc1ccc(OC(=O)c2ccccc2)c(OC)c1 [EUGENYL BENZOAT]
